# Experimental data as given in ChEMBL document CHEMBL3232757, “Structure-activity relationships for withanolides as inducers of the cellular heat-shock response” (J Med Chem, 2014).
# The source made the active and inactive calls. No cut-off for these calls is given here.
# Tests used:
# Mus musculus [1] = assay: Induction of heat shock activity in mouse assessed as upregulation of HSP72 protein level in spleen at 25 mg/kg, sc after 18 hrs by immunoblotting analysis; format: functional, organism-based; design: dose 25 mg/kg
# Procedure, shortened: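 Mice were randomly assigned. Dosing was by subcutaneous injection, 25 mg/kg, in hydroxypropyl β-cyclodextrin 30% w/v with DMSO 10% v/v; vehicle controls got an equal volume; five mice per group. Spleens were taken about 18 h later, snap-frozen, pulverized and lysed in nonionic detergent buffer. 15 μg protein/lane went to SDS-PAGE and immunoblotting for HSP72. Band intensity was normalized to β-actin. Variance versus vehicle was compared by F test.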
# [2] = Cytotoxicity against human CHP100 cells assessed as inhibition of cell survival at 4 uM after 24 hrs by MTT assay relative to control; format: functional; details: CHP100, 24 h
# [3] = target: Heat shock 70 kDa protein 6 (Homo sapiens) (UniProt P17066); assay: Induction of […] (unknown origin)-mediated heat shock response expressed in human 293T cells coexpressing GFP assessed as heat shock index after overnight incubation by luciferase reporter gene assay relative to control; format: cell-based
# Chain of Heat shock 70 kDa protein 6 (Homo sapiens) (P17066 whole entry, the tested form may be a part): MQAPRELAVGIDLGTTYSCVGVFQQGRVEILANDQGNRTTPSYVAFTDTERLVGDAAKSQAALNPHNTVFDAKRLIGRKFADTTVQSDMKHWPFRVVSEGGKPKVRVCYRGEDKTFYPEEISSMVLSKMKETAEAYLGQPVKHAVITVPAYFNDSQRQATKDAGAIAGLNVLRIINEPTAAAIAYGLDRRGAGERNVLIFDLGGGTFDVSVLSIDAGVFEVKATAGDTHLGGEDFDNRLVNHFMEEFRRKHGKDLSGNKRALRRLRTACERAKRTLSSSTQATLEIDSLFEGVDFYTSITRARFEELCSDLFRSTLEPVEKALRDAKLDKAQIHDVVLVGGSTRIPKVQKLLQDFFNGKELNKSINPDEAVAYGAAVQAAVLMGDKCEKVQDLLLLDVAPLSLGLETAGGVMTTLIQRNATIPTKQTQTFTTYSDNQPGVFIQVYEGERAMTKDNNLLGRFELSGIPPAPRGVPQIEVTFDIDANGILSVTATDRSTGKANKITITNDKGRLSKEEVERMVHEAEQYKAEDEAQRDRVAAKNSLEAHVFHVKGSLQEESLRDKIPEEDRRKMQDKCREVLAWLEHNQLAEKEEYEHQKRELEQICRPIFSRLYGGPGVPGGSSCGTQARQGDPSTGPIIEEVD
# Procedure, shortened: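 293T cells transduced with a lentiviral EGFP–firefly luciferase fusion under HSP70B′ promoter elements, enriched by heat shock (42 °C, 1 h) plus FACS, then reverse-sorted to remove constitutive expressers. Cells in DMEM/10% FBS were seeded at 20 000/well and given serial dilutions next day, quadruplicate wells, overnight. Read by Steady-Glo luminescence. Index = [Log2(treated/control)]/concentration (μM) at maximal response.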
# [4] = Cytotoxicity against human NCI-H929 cells after 3 days by Alamar blue assay; format: functional, cell-based; details: NCI-H929, 72 h
# Mus musculus [5] = species: Mus musculus; assay: Induction of heat shock protein-mediated heat shock response in mouse 3T3-Y9-B12 cells assessed as heat shock index after 24 hrs by fluorescence assay relative to control; format: cell-based
# Procedure, shortened: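 Mouse 3T3-Y9-B12 heat-shock reporter cells seeded 20 000/well, left to adhere overnight, then exposed 24 h to compound at 1, 2, or 4 μM. After PBS wash, fluorescence read at excitation 485 nm and emission 530 nm. Heat-shock index calculated as [Log2(treated/control)]/concentration (μM).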
# [6] = Cytotoxicity against human CHP100 cells assessed as inhibition of cell survival after 24 hrs by MTT assay; format: functional, cell-based; details: CHP100, 24 h
# Mus musculus [7] = assay: Induction of heat shock activity in mouse assessed as upregulation of HSP72 protein level in spleen at 40 mg/kg, sc after 18 hrs by immunoblotting analysis relative to control; format: functional, organism-based; design: dose 40 mg/kg
# Procedure, shortened: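 Mice given a single subcutaneous dose in cyclodextrin vehicle (hydroxypropyl β-cyclodextrin 30% w/v, DMSO 10% v/v). Controls received an equal volume of vehicle alone. Three mice per group at 40 mg/kg. Spleens harvested about 18 h after dosing, snap-frozen and lysed in nonionic detergent buffer. 15 μg protein/lane run on SDS-PAGE and immunoblotted for HSP72 and β-actin. HSP72 band intensity normalized to actin; Student's t test versus vehicle.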
SMILES,Activity (Mus musculus [1]),inhibition at 4 µM [2] [%],Activity [3],fold change (FC) [3],IC50 [4] [nM],fold change (FC) (Mus musculus [5]),IC50 [6] [nM],Activity (Mus musculus [7])
CC1=C(CO)C(=O)O[C@@H]([C@@H](C)[C@H]2CC[C@H]3[C@@H]4C[C@H]5O[C@]56[C@@H](O)C=CC(=O)[C@]6(C)[C@H]4CC[C@]23C)C1 [WITHAFERIN A],inactive,> 80,Dose-dependent effect,1.35,250,2.1,970,
CC(=O)OCC1=C(C)C[C@H]([C@@H](C)[C@H]2CC[C@H]3[C@@H]4C[C@H]5O[C@]56[C@H](O)C=CC(=O)[C@]6(C)[C@H]4CC[C@]23C)OC1=O,,> 80,Dose-dependent effect,3.69,50,4.7,220,
CC(=O)OCC1=C(C)C[C@H]([C@@H](C)[C@H]2CC[C@H]3[C@@H]4C[C@H]5O[C@]56[C@H](OC(C)=O)C=CC(=O)[C@]6(C)[C@H]4CC[C@]23C)OC1=O,Active,,,,,,,Active
CC(=O)OCC1=C(C)C[C@H]([C@@H](C)[C@H]2CC[C@H]3[C@@H]4C[C@H]5O[C@]56[C@@H](O)[C@@H](OS(=O)(=O)O)CC(=O)[C@]6(C)[C@H]4CC[C@]23C)OC1=O,,> 80,,0.36,1120,,730,
